{"data": "Measured values from different studies", "RET V804M": "Proto-oncogene tyrosine-protein kinase receptor Ret (RET, Homo sapiens, UniProt P07949, V804M)", "RET": "Proto-oncogene tyrosine-protein kinase receptor Ret (RET, Homo sapiens, UniProt P07949)", "RET M918T": "Proto-oncogene tyrosine-protein kinase receptor Ret (RET, Homo sapiens, UniProt P07949, M918T)", "RET V804L": "Proto-oncogene tyrosine-protein kinase receptor Ret (RET, Homo sapiens, UniProt P07949, V804L)"}
{"SMILES": "Cc1nn(C)cc1-c1nc2c(N3CCN(Cc4ccc(Cl)cc4)CC3)c(Cl)cnc2[nH]1", "target": "RET V804M", "assay": "binding, competition with immobilised ligand", "setting": "1 µM", "quantity": "remaining binding", "result": "22%"}
{"SMILES": "O=C(Cn1cc(C=C2C(=O)NC(=O)NC2=O)c2ccccc21)Nc1ccccc1", "target": "RET", "assay": "enzyme activity, inhibitor, radiometric", "setting": "10 µM", "quantity": "remaining activity", "result": "110%"}
{"SMILES": "COc1ncccc1-c1cnn2ccc(N3CCN(C(=O)OC(C)C)CC3)nc12", "target": "RET", "assay": "binding, competition with immobilised ligand", "setting": "1 µM", "quantity": "remaining binding", "result": "100%"}
{"SMILES": "C#Cc1n[nH]c2c(-c3cn(C(C)c4ccccn4)c(=O)[nH]c3=O)cc(F)cc12 (stereo not drawn)", "target": "RET", "assay": "enzyme activity, inhibitor", "setting": "1 µM", "quantity": "inhibition", "result": "8.7%"}
{"SMILES": "Cn1cncc1[C@@](O)(COc1ccc(C#N)cc1-c1ccc(OC(F)(F)F)cc1)c1ccc(C#N)cc1", "target": "RET M918T", "assay": "cell-free assay, competition with immobilised ligand", "setting": "1 µM", "quantity": "remaining binding", "result": "98%"}
{"SMILES": "Cn1cc(-c2cc(F)cc(N3CCn4c(cc5c4CCCC5)C3=O)c2CO)cc(Nc2ccc(N3CCN(C4COC4)CC3)cn2)c1=O", "target": "RET", "assay": "enzyme activity, inhibitor", "setting": "0.1 µM", "quantity": "inhibition", "result": "11%"}
{"SMILES": "N#CC1(c2ccccn2)CCN(Cc2cc(C(=O)O)c(=O)n3ccccc23)CC1", "target": "RET V804L", "assay": "cell-free assay, competition with immobilised ligand", "setting": "1 µM", "quantity": "remaining binding", "result": "100%"}
{"SMILES": "O=C1NC(=O)N(c2ccccc2)C(=O)C1=CNc1ccc2[nH]c(=O)[nH]c2c1", "target": "RET", "assay": "enzyme activity, inhibitor, radiometric", "setting": "10 µM", "quantity": "remaining activity", "result": "90.6%"}
{"SMILES": "O=C(NCc1ncc(C(F)(F)F)cc1Cl)c1ccc2c(c1)C1(CCS(=O)(=O)CC1)[C@H](C1CC1)N2S(=O)(=O)c1ccc(F)cc1", "target": "RET M918T", "assay": "cell-free assay, competition with immobilised ligand", "setting": "1 µM", "quantity": "remaining binding", "result": "96%"}
{"SMILES": "Nc1ncc(-c2nc(N3CCOCC3)nc(N3CCOCC3)n2)c(C(F)F)n1", "target": "RET V804L", "assay": "binding, competition with immobilised ligand", "setting": "10 µM", "quantity": "remaining binding", "result": "88%"}
{"SMILES": "C#Cc1n[nH]c2c(-c3cn([C@@H](C)c4ccccc4)c(=O)[nH]c3=O)cc(F)cc12", "target": "RET V804M", "assay": "enzyme activity, inhibitor", "setting": "0.1 µM", "quantity": "inhibition", "result": "2.3%"}
{"SMILES": "O=c1[nH]c2ccccc2n1C1CCN(Cc2ccc(-c3[nH]c4cc5ncnc5cc4nc3-c3ccccc3)cc2)CC1", "target": "RET", "assay": "cell-free assay", "setting": "0.5 µM", "quantity": "remaining signal", "result": "96.7%"}
